Reference: ChEMBL document CHEMBL2401720, “Synthesis and structure-activity relationship studies of O-biphenyl-3-yl carbamates as peripherally restricted fatty acid amide hydrolase inhibitors” (J Med Chem, 2013)
Activity calls are given as the source filed them. The rule behind the calls is not given here.

Experiments:
Mus musculus [1] = assay: In vivo inhibition of FAAH in sc dosed Swiss Webster mouse brain using [3H]-ethanolamine as substrate after 1 hr by liquid scintillation counting analysis; format: functional, organism-based
Mus musculus [2] = assay: In vivo inhibition of FAAH in Swiss Webster mouse brain using [3H]-ethanolamine as substrate at 40 mg/kg, sc after 1 hr by liquid scintillation counting analysis in presence of Abcg2 inhibitor Ko-143; format: functional, organism-based; design: dose 40 mg/kg
Mus musculus [3] = assay: In vivo inhibition of FAAH in Swiss Webster mouse liver using [3H]-ethanolamine as substrate at 1 mg/kg, ip after 1 hr by liquid scintillation counting analysis relative to control; format: functional; conditions: route intraperitoneal
Mus musculus [4] = assay: In vivo inhibition of FAAH in Swiss Webster mouse brain using [3H]-ethanolamine as substrate at 1 mg/kg, ip after 1 hr by liquid scintillation counting analysis relative to control; format: functional; conditions: route intraperitoneal
Mus musculus [5] = assay: In vivo inhibition of FAAH in ip dosed Swiss Webster mouse brain using [3H]-ethanolamine as substrate after 1 hr by liquid scintillation counting analysis; format: functional
[6] = molecular target: T1, Fatty-acid amide hydrolase 1 (Rattus norvegicus, UniProt P97612); assay: Inhibition of Wistar rat brain FAAH using [3H]-ethanolamine as substrate preincubated for 20 mins followed by substrate addition by liquid scintillation counting analysis
T1 sequence (P97612 whole entry): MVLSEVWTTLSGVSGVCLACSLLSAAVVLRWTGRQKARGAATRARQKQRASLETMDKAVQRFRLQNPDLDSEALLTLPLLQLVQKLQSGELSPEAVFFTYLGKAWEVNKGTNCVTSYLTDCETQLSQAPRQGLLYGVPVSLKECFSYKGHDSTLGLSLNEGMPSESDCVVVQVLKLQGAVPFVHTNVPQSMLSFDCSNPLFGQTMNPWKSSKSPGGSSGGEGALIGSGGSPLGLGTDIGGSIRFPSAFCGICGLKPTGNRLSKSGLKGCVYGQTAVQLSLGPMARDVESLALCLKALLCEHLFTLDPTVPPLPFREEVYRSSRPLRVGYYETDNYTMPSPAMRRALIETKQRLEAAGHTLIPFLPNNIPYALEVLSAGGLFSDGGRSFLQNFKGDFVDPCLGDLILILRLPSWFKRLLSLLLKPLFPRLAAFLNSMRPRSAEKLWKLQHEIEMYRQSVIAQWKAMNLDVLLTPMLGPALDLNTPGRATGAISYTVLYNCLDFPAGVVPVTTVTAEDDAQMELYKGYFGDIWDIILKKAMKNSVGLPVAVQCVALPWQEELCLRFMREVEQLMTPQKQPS
Method in brief: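 FAAH source was the membrane homogenate of Wistar rat brain (50 μg protein). It was preincubated with inhibitor for 20 min at 37°C, then incubated 30 min at 37°C in Tris 50 mM pH 7.5 with 0.05% fatty acid-free BSA, 10 μM anandamide and anandamide[ethanolamine-3H]. The reaction was stopped with chloroform/methanol (1:1), and aqueous-layer radioactivity was counted by liquid scintillation to give IC50.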

Mus musculus [7] = assay: In vivo inhibition of FAAH in Swiss Webster mouse brain using [3H]-ethanolamine as substrate at 25 mg/kg, sc after 1 hr by liquid scintillation counting analysis in presence of Abcg2 inhibitor Ko-143; format: functional, organism-based; design: dose 25 mg/kg
Method in brief: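 Adult male Swiss-Webster mice (25-30 g) got Ko-143 (15 mg/kg, i.p., in saline/PEG400/Tween80 18:1:1 with 30% DMSO) 20 min before a single s.c. dose of inhibitor in the same vehicle without DMSO. Brain taken 1 h later and homogenate supernatant (1000 × g) assayed: 37°C, 30 min, pH 7.5 Tris, 0.05% BSA, 10 μM anandamide plus [ethanolamine-3H]anandamide, aqueous-phase scintillation counting; mean ± s.e.m., n = 3-4.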

Mus musculus [8] = assay: In vivo inhibition of FAAH in ip dosed Swiss Webster mouse liver; format: functional
Mus musculus [9] = assay: In vivo inhibition of FAAH in ip dosed Swiss Webster mouse peripheral tissue; format: functional
Mus musculus [10] = assay: In vivo inhibition of FAAH in Swiss Webster mouse brain using [3H]-ethanolamine as substrate at 75 mg/kg, sc after 1 hr by liquid scintillation counting analysis; format: functional, organism-based; design: dose 75 mg/kg

Row | SMILES | inhibition (Mus musculus [1]) | inhibition (Mus musculus [2]) | inhibition in vivo at 1 mg/kg (Mus musculus [3]) | inhibition in vivo at 1 mg/kg (Mus musculus [4]) | ED50 (Mus musculus [5]) | IC50 [6] | inhibition (Mus musculus [7]) | ED50 (Mus musculus [8]) | ED50 (Mus musculus [9]) | inhibition (Mus musculus [10])
1 | NC(=O)c1cccc(-c2cc(O)cc(OC(=O)NC3CCCCC3)c2)c1 | Dose-dependent effect | Active | 89.5% | -4.2% | 75 mg/kg |  |  |  |  | 
2 | CC(O)c1cccc(-c2cc(OC(=O)NC3CCCCC3)ccc2O)c1 (stereo not given) |  |  | 80.9% | 89.6% |  | 2 nM |  |  |  | 
3 | NC(=O)c1cccc(-c2cc(OC(=O)NC3CCCCC3)ccc2O)c1 | Dose-dependent effect |  | 91.7% | -3% | 40 mg/kg |  | Active | 0.2 mg/kg | 0.2 mg/kg | 
4 | NC(=O)c1cccc(-c2cc(OC(=O)NC3CCCCC3)ccc2C(=O)O)c1 | Dose-dependent effect | inactive | 86.3% | -2.1% |  |  |  |  |  | inactive
